Reference: ChEMBL document CHEMBL5325487, “Suramin analogues protect cartilage against osteoarthritic breakdown by increasing levels of tissue inhibitor of metalloproteinases 3 (TIMP-3) in the tissue” (Bioorg Med Chem, 2023)
One block for each compound: values may come before it. Calls of active or inactive are those of the source. No cut-off for these calls is given here.

Key:
SW1353 [1] = assay: Cytotoxicity against human HTB-94 cells assessed as cell viability at 100 ug/ml measured after 36 h by MTS assay
[2] = Induction of TIMP3 protein level in human HTB-94 cells at 100 ug/ml incubated for 36 hrs by slot blotting analysis relative to suramin; type: functional, SW1353; conditions: dose 100 µg/ml
Method in brief: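 Serum-free 36 h treatment (100 μg/mL) of HTB94 cells (5×10^5/well). TCA-concentrated conditioned medium was slot-blotted onto nitrocellulose and probed with rabbit anti-TIMP-3 and an IRDye 800CW secondary, then imaged by infrared fluorescence. Pixel volume is expressed relative to 100 μg/mL suramin samples on the same blot (100%). n = 3, mean ± SD.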

Sus scrofa = species on record: Sus scrofa; assay: Inhibition of cartilage degradation in porcine cartilage explants assessed as inhibition of IL-1beta-induced aggrecan release at 100 ug/ml measured after 3 days by DMMB assay; type: functional, tissue-based; conditions: Cartilage tissue, dose 100.0 µg/ml, time 3.0 day
Method in brief: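 Porcine metacarpophalangeal cartilage explants (3–9-month-old pigs), rested 48 h after dissection, were washed and treated 72 h with IL-1β (10 ng/mL) plus 100 μg/mL analogue. Medium was DMEM with 0.1% FCS, amphotericin B and 10 mM HEPES. Aggrecan released into the medium was measured by DMMB assay. n = 3 biological × 2 technical replicates, mean ± SD.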

SW1353 [3] = assay: Induction of TIMP3 protein level in human HTB-94 cells at 100 ug/ml incubated for 36 hrs by Western blotting analysis; type: functional, cell-based; conditions: dose 100.0 µg/ml
Method in brief: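 HTB94 cells (5×10^5/well) washed in serum-free DMEM and treated 36 h with 100 μg/mL in serum-free DMEM. Conditioned medium was TCA-precipitated and run on non-reducing 15% SDS-PAGE, then transferred to PVDF. TIMP-3 was detected with rabbit anti-TIMP-3 and an IRDye 800CW secondary by infrared imaging. Values are expressed as % of 100 μg/mL suramin-treated samples on the same blot. n = 3, mean ± SD.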

[4] = Cytotoxicity against porcine Chondrocyte assessed cell number at 100 ug/ml incubated for 3 days in presence of IL-1beta by MTS assay; type: toxicity, cell-based, Sus scrofa; conditions: pig, 72 h, dose 100 µg/ml, time 3 day
Method in brief: (§1)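 Primary porcine chondrocytes, released by pronase E then type II collagenase digestion of cartilage and plated at 10^4/well, were washed in serum-free DMEM. They were exposed to 100 μg/mL analogue, with or without IL-1β (10 ng/mL), for 3 days. Cell number was read by MTS against a twice freeze/thawed control. n = 3 biological replicates, mean ± SD.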

[5] = Induction of TIMP3 protein level in human HTB-94 cells incubated for 36 hrs by slot blotting analysis relative to 100 ug/ml suramin; type: functional, cell-based; conditions: SW1353, 36 h
Method in brief: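 Dose-response over 0–250 μg/mL for 36 h in serum-free DMEM using HTB94 cells (5×10^5/well). TIMP-3 in TCA-concentrated medium was measured by slot blot with anti-TIMP-3/IRDye 800CW detection, normalised to 100 μg/mL suramin on each blot. EC50 was fitted with a one-site specific binding model. n = 3, mean ± SD.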

SW1353 [6] = assay: Effect on LRP1 mRNA level in human HTB-94 cells at 50 to 200 ug/ml incubated for 36 hrs by RT-qPCR analysis; type: functional, cell-based; conditions: dose 50-200 µg/ml
Method in brief: (§2)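 HTB94 cells (5×10^5/well) plated overnight, washed three times, then treated with analogue (50–200 μg/mL) in serum-free DMEM for 36 h. RNA was isolated and transcripts quantified by RT-qPCR (ΔΔCt), normalised to RN18S1 and to untreated cells. n = 3, mean ± SD.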

SW1353 [7] = assay: Effect on ADAMTS4 mRNA level in human HTB-94 cells at 50 to 200 ug/ml incubated for 36 hrs by RT-qPCR analysis; type: functional, cell-based; conditions: dose 50-200 µg/ml
Method in brief: as §2

SW1353 [8] = assay: Effect on TIMP3 mRNA level in human HTB-94 cells at 50 to 200 ug/ml incubated for 36 hrs by RT-qPCR analysis; type: functional, cell-based; conditions: dose 50-200 µg/ml
Method in brief: as §2

SW1353 [9] = assay: Effect on MMP13 mRNA level in human HTB-94 cells at 50 to 200 ug/ml incubated for 36 hrs by RT-qPCR analysis; type: functional, cell-based; conditions: dose 50-200 µg/ml
Method in brief: as §2

[10] = Cytotoxicity against porcine Chondrocyte assessed cell number at 100 ug/ml incubated for 3 days by MTS assay; type: toxicity, cell-based, Sus scrofa; conditions: pig, 72 h, dose 100 µg/ml, time 3 day
Method in brief: as §1

SW1353 [11] = assay: Effect on ADAMTS5 mRNA level in human HTB-94 cells at 50 to 200 ug/ml incubated for 36 hrs by RT-qPCR analysis; type: functional, cell-based; conditions: dose 50-200 µg/ml
Method in brief: as §2

[12] = molecular target: T1, Metalloproteinase inhibitor 3 (Homo sapiens, UniProt P35625); assay: Binding affinity to FLAG-tagged human TIMP3 expressed in HEK293 cells assessed as dissociation constant; type: cell-based
T1 sequence (P35625 whole entry): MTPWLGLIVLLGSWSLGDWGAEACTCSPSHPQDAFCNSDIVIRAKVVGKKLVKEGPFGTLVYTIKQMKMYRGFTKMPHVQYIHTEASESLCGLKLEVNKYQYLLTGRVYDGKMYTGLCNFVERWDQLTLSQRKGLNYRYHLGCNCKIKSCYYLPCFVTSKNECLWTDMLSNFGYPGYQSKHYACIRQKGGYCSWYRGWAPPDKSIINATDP

SMILES: O=C(Nc1cccc(C(=O)Nc2ccc(C(=O)Nc3cc(S(=O)(=O)O)cc4cc(S(=O)(=O)O)cc(S(=O)(=O)O)c34)cc2)c1)Nc1cccc(C(=O)Nc2ccc(C(=O)Nc3cc(S(=O)(=O)O)cc4cc(S(=O)(=O)O)cc(S(=O)(=O)O)c34)cc2)c1
- Activity (SW1353 [1]): Non-Toxic
- Activity [2]: -50%
- inhibition (Sus scrofa): Active

SMILES: O=C(Nc1cc(S(=O)(=O)O)cc2cc(S(=O)(=O)O)cc(S(=O)(=O)O)c12)c1ccc([N+](=O)[O-])cc1
- Activity (SW1353 [3]): inactive

- EC50 [5]: 19000 nM
SMILES: O=C(Nc1ccc(C(=O)Nc2ccc(C(=O)Nc3cc(S(=O)(=O)O)cc4cc(S(=O)(=O)O)cc(S(=O)(=O)O)c34)cc2)cc1)Nc1ccc(C(=O)Nc2ccc(C(=O)Nc3cc(S(=O)(=O)O)cc4cc(S(=O)(=O)O)cc(S(=O)(=O)O)c34)cc2)cc1
- Activity [4]: Non-Toxic
- Activity (SW1353 [6]): inactive
- Activity (SW1353 [7]): inactive
- Activity (SW1353 [8]): inactive
- Activity (SW1353 [9]): inactive
- Activity [10]: Non-Toxic
- Activity (SW1353 [11]): inactive
- Activity [2]: 30%
- Activity (SW1353 [3]): Active

SMILES: O=C(Nc1ccc(C(=O)Nc2cc(S(=O)(=O)O)cc3cc(S(=O)(=O)O)cc(S(=O)(=O)O)c23)cc1)c1ccc([N+](=O)[O-])cc1
- Activity (SW1353 [3]): inactive

- Kd [12]: 1.55 nM
SMILES: O=C(Nc1cccc(C(=O)Nc2cc(C(=O)Nc3ccc(S(=O)(=O)O)c4cc(S(=O)(=O)O)cc(S(=O)(=O)O)c34)ccc2F)c1)Nc1cccc(C(=O)Nc2cc(C(=O)Nc3ccc(S(=O)(=O)O)c4cc(S(=O)(=O)O)cc(S(=O)(=O)O)c34)ccc2F)c1

SMILES: Nc1ccc(C(=O)Nc2ccc(C(=O)Nc3cc(S(=O)(=O)O)cc4cc(S(=O)(=O)O)cc(S(=O)(=O)O)c34)cc2)cc1
- Activity (SW1353 [3]): inactive

- Kd [12]: 6.88 nM
SMILES: O=C(Nc1cc(C(=O)Nc2ccc(S(=O)(=O)O)cc2)cc(C(=O)Nc2ccc(S(=O)(=O)O)cc2)c1)Nc1cc(C(=O)Nc2ccc(S(=O)(=O)O)cc2)cc(C(=O)Nc2ccc(S(=O)(=O)O)cc2)c1

- Kd [12]: > 100 nM
SMILES: Cc1ccc(C(=O)Nc2ccc(P(=O)(O)O)cc2P(=O)(O)O)cc1NC(=O)c1cccc(NC(=O)Nc2cccc(C(=O)Nc3cc(C(=O)Nc4ccc(P(=O)(O)O)cc4P(=O)(O)O)ccc3C)c2)c1

- EC50 [5]: 17000 nM
SMILES: O=C(Nc1ccc(C(=O)Nc2ccc(C(=O)Nc3ccc(S(=O)(=O)O)c4cc(S(=O)(=O)O)cc(S(=O)(=O)O)c34)cc2)cc1)Nc1ccc(C(=O)Nc2ccc(C(=O)Nc3ccc(S(=O)(=O)O)c4cc(S(=O)(=O)O)cc(S(=O)(=O)O)c34)cc2)cc1

- Kd [12]: 26.5 nM
SMILES: O=C(Nc1cccc(C(=O)Nc2ccc(S(=O)(=O)O)c3cc(S(=O)(=O)O)cc(S(=O)(=O)O)c23)c1)Nc1cccc(C(=O)Nc2ccc(S(=O)(=O)O)c3cc(S(=O)(=O)O)cc(S(=O)(=O)O)c23)c1

- Kd [12]: 4.66 nM
SMILES: O=C(Nc1cc(C(=O)Nc2ccc(S(=O)(=O)O)cc2S(=O)(=O)O)cc(C(=O)Nc2ccc(S(=O)(=O)O)cc2S(=O)(=O)O)c1)Nc1cc(C(=O)Nc2ccc(S(=O)(=O)O)cc2S(=O)(=O)O)cc(C(=O)Nc2ccc(S(=O)(=O)O)cc2S(=O)(=O)O)c1

- EC50 [5]: 15000 nM
SMILES: Cc1ccc(C(=O)Nc2ccc(S(=O)(=O)O)c3cc(S(=O)(=O)O)cc(S(=O)(=O)O)c23)cc1NC(=O)c1cccc(NC(=O)Nc2cccc(C(=O)Nc3cc(C(=O)Nc4ccc(S(=O)(=O)O)c5cc(S(=O)(=O)O)cc(S(=O)(=O)O)c45)ccc3C)c2)c1 [SURAMIN]
- Activity [4]: Non-Toxic
- Activity (SW1353 [6]): inactive
- Activity (SW1353 [7]): inactive
- Activity (SW1353 [9]): inactive
- Activity [10]: Non-Toxic
- Activity (SW1353 [11]): inactive
- Activity (SW1353 [3]): Active

- EC50 [5]: 17000 nM
SMILES: O=C(Nc1ccc(C(=O)Nc2cccc(C(=O)Nc3cc(S(=O)(=O)O)cc4cc(S(=O)(=O)O)cc(S(=O)(=O)O)c34)c2)cc1)Nc1ccc(C(=O)Nc2cccc(C(=O)Nc3cc(S(=O)(=O)O)cc4cc(S(=O)(=O)O)cc(S(=O)(=O)O)c34)c2)cc1
- Activity (SW1353 [1]): Non-Toxic
- Activity [2]: -50%
- inhibition (Sus scrofa): Active

SMILES: Nc1ccc(C(=O)Nc2cc(S(=O)(=O)O)cc3cc(S(=O)(=O)O)cc(S(=O)(=O)O)c23)cc1
- Activity (SW1353 [3]): inactive

- Kd [12]: > 100 nM
SMILES: O=C(Nc1cccc(C(=O)Nc2cc(S(=O)(=O)O)cc3ccc(S(=O)(=O)O)cc23)c1)Nc1cccc(C(=O)Nc2cc(S(=O)(=O)O)cc3ccc(S(=O)(=O)O)cc23)c1
